Reference: ChEMBL document CHEMBL1124035, “1-Amino-substituted 4-methyl-5H-pyrido[4,3-b]indoles (gamma-carbolines) as tricyclic analogues of ellipticines: a new class of antineoplastic agents” (1988)

Columns and labels:
Mus musculus [1] = test: Weight change in g at a dose of 50 mg/kg intravenous administration to P388 leukemia model; type: functional
Method in brief: (§1)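 Mice (10 per group) were inoculated ip at D0 with 10^6 P388 leukemia cells and given a single iv dose at D1. Read-outs were weight change (g), median survival day, T/C % versus controls and survivors at D30.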

Mus musculus [2] = test: Median survival day of P388 leukemia infected mice, when a dose of 10 mg/kg administered intraperitoneally; type: functional; details: route intraperitoneal
Method in brief: (§2)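 P388 leukaemia in CDF1 hybrid mice, 10 per group. At D0, 10^6 viable cells were inoculated ip, followed by a single ip dose of drug in distilled water on D1. Weight change, median survival day, T/C (treated/control median survival × 100) and survivors at D30 were recorded. Controls were 20 mice.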

Mus musculus [3] = test: Weight change in g when a dose of 10 mg/kg administered intraperitoneally to P388 leukemia infected mice; type: functional; details: route intraperitoneal
Method in brief: (§3)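 P388 model with a single ip dose. Mice (10 per group) were inoculated ip at D0 with 10^6 P388 cells and given one ip drug dose at D1. Body-weight change (g), median survival day, T/C and survivors at D30 were recorded.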

Mus musculus [4] = test: In vivo toxicity test on P388 cells at a dose of 100 mg/kg administered intravenously to mice; type: functional; details: route intravenous; method in brief: as §1
Mus musculus [5] = test: Survivors at day 30 when a dose of 50 mg/kg administered intravenously to P388 (iv) to L1210 leukemia mice model; type: functional
Mus musculus [6] = test: Median survival day of B16 melanoma infected mice, when a dose of 10 mg/kg administered intraperitoneally; type: functional; details: route intraperitoneal
Method in brief: (§4)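 B16 melanoma in hybrid BD F1 mice. At D0 each mouse was inoculated ip with 0.5 mL of homogenate made from 1 g of tumour in 10 mL of physiological serum. Compounds were given ip daily at the stated doses for 9 days (D1-9), with cis-platinum 0.5 mg/kg under the same schedule as positive control.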

Mus musculus [7] = test: Median survival day of B16 melanoma infected mice, when a dose of 2.5 mg/kg administered intraperitoneally; type: functional; details: route intraperitoneal; method in brief: as §4
Mus musculus [8] = test: Survivors at day 30 when a dose of 100 mg/kg administered intravenously to P388 (iv) to L1210 leukemia mice model; type: functional
Mus musculus [9] = test: Median survival day of P388 leukemia infected mice, when a dose of 5 mg/kg administered intraperitoneally; type: functional; details: route intraperitoneal; method in brief: as §2
Mus musculus [10] = test: Survivors at day 60 when a dose of 1.25 mg/kg to B16 melanoma infected when tested in 10 mice; type: functional
Mus musculus [11] = test: Median survival day of B16 melanoma infected mice, when a dose of 5 mg/kg administered intraperitoneally; type: functional; details: route intraperitoneal; method in brief: as §4
Mus musculus [12] = test: Antitumor activity against L1210 cells at a dose of 20 mg/kg administered intravenously to mice; type: functional; details: route intravenous
Method in brief: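 P388 (10^6 cells) or L1210 (10^5 cells) leukemia was inoculated ip in mice at D0, followed by a single iv drug treatment on D1. Weight change was recorded. T/C % = median survival day of treated / controls × 100; survivors noted at D30; 10-15 mice per group.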

Mus musculus [13] = test: Median survival day in P388 cell line when a dose of 100 mg/kg administered intravenously to mice; type: functional; details: route intravenous
Method in brief: (§5)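 P388 leukaemia in CDF1 hybrid mice, 10 per group. At D0, 10^6 viable cells were inoculated ip, followed by a single iv dose on D1. Weight change, median survival day, T/C (treated/control median survival × 100) and survivors at D30 were recorded.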

Mus musculus [14] = test: […] in C38 adenocarcinoma cell line when a dose of 50 mg/kg administered intravenously in mice; type: functional, MC-38; details: route intravenous
Method in brief: (§6)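 C38 colon adenocarcinoma in hybrid BD F1 mice, 10 per test. A standard 3-mm³ tumour fragment was implanted sc. Drugs were given iv at the stated doses on D1 or on D2 + D9, following the Geran et al. NCI protocol.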

Mus musculus [15] = test: Weight change in g when a dose of 20 mg/kg administered intraperitoneally to P388 leukemia infected mice; type: functional; details: route intraperitoneal; method in brief: as §3
Mus musculus [16] = test: Survivors at day 30 when a dose of 40 mg/kg to P388 leukemia model; 0/10; type: functional
Mus musculus [17] = test: Antitumor activity against P388 leukemia in mice at a dose of 20 mg/kg administered intraperitoneally for 5 days; type: functional; details: route intraperitoneal
Method in brief: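 CDF1 hybrid male or female mice, 10 per group, were inoculated ip with 10^6 viable P388 cells on day 0. Drugs in distilled water were given ip (0.1 mL/10 g body weight) daily D1-5. Vehicle, 5-fluorouracil and BD 84 were given the same way. T/C = median survival day of treated / controls × 100; T/C > 128% was significant; cures counted at D60.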

Mus musculus [18] = test: Median survival day in B16 melanoma cell line when a dose of 30 mg/kg administered intraperitoneally to mice; type: functional; details: route intraperitoneal; method in brief: as §4
Mus musculus [19] = test: Weight change in g when a dose of 20 mg/kg administered intraperitoneally in B-16 melanoma infected mice; type: functional; details: route intraperitoneal
Method in brief: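 Hybrid BDF1 mice were inoculated ip at D0 with 0.5 mL of B16 melanoma homogenate (1 g tumor in 10 mL physiological serum). Drug was given ip daily on days 1-9, with cis-platinum 0.5 mg/kg as positive control on the same schedule.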

Mus musculus [20] = test: Survivors at day 60 when a dose of 10 mg/kg to B16 melanoma infected mice; 4/10; type: functional
Mus musculus [21] = test: Antitumor activity against C38 adenocarcinoma cells at a dose of 100 mg/kg administered intravenously on D1 to mice; tumor volume at D38 (T/C); details: route intravenous
Mus musculus [22] = test: Median survival day in P388 cell line when a dose of 40 mg/kg administered intraperitoneally to P388 leukemia model; type: functional; details: route intraperitoneal; method in brief: as §2
Mus musculus [23] = test: […] in C38 adenocarcinoma cell line when a dose of 75 mg/kg administered intravenously to mice; type: functional, MC-38; details: route intravenous; method in brief: as §6
Mus musculus [24] = test: Survivors at day D32 when a dose of 50 mg/kg administered intravenously to C38 adenocarcinoma mice models; 10/10; type: functional; details: route intravenous
Method in brief: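 Hybrid BDF1 mice, 10 per test, were implanted sc with a standard 3-mm³ fragment of C38 colon adenocarcinoma. Drug was given iv either on D1 alone or on D2 and D9. Animals were followed per NCI (Geran) protocol.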

Mus musculus [25] = test: […] in C38 adenocarcinoma cell line when a dose of 50 mg/kg administered intravenously to mice; type: functional, MC-38; details: route intravenous; method in brief: as §6
Mus musculus [26] = test: Median survival day in P388 leukemia model when a dose of 50 mg/kg administered intravenously to mice; type: functional; details: route intravenous; method in brief: as §5
Mus musculus [27] = test: Weight change in g when a dose of 100 mg/kg intravenous administration to P388 leukemia mice model; type: functional; method in brief: as §1
Mus musculus [28] = test: Survivors at day 60 when a dose of 10 mg/kg to B16 melanoma infected mice; 0/10
Mus musculus [29] = test: Median survival day in P388 leukemia mice model when a dose of 100 mg/kg administered intravenously; type: functional; details: route intravenous; method in brief: as §5
Mus musculus [30] = test: Survivors at day 60 when a dose of 1.25 mg/kg to B16 melanoma infected mice; 0/10
Mus musculus [31] = test: Survivors at day 60 when a dose of 2.5 mg/kg to B16 melanoma infected mice; 0/10

`Cc1cnc(NCCCN(C)C)c2c3cc(O)ccc3n(C)c12` was tested. Which Weight change (Mus musculus [1]) did it give?
Its Weight change is 0.5 g.

And the Median survival day (Mus musculus [2])?
The Median survival day was 19.

And the Weight change (Mus musculus [3])?
Its Weight change is -1.4 g.

And the T/C (Mus musculus [4])?
Its T/C is 236%.

And the Survivors (Mus musculus [5])?
The Survivors was 1.

And the Median survival day (Mus musculus [6])?
Its Median survival day is 11.75.

What about the Median survival day (Mus musculus [7]) of the same compound?
The Median survival day was 32.6.

What about the Survivors (Mus musculus [8]) of the same compound?
The Survivors was 4.

What about the Median survival day (Mus musculus [9]) of the same compound?
Its Median survival day is 19.75.

What about the Survivors (Mus musculus [10]) of the same compound?
Its Survivors is 0.

And the Median survival day (Mus musculus [11])?
The Median survival day was 50.

And the T/C (Mus musculus [12])?
The T/C was 157%.

What about the Median survival day (Mus musculus [13]) of the same compound?
Its Median survival day is 25.75.

And the Median tumoral volume (Mus musculus [14])?
Its Median tumoral volume is 0 cm*3.

And the Weight change (Mus musculus [15])?
Its Weight change is -2.5 g.

How did the Survivors (Mus musculus [16]) turn out when `CCN(CC)CCCNc1[nH]cc(C)c2nc3ccc(O)cc3c1-2` was run?
The Survivors was 0.

What about the T/C (Mus musculus [17]) of the same compound?
The T/C was 238%.

And the Median survival day (Mus musculus [18])?
The Median survival day was 9.

What about the Weight change (Mus musculus [19]) of the same compound?
Its Weight change is -0.8 g.

What about the Survivors (Mus musculus [20]) of the same compound?
The Survivors was 4.

With `CCN(CC)CCCNc1ncc(C)c2c1c1cc(O)ccc1n2C` as the compound, how does the Tumor volume (Mus musculus [21]) read?
The Tumor volume was 36%.

What about the Median survival day (Mus musculus [22]) of the same compound?
Its Median survival day is 23.

What about the Median tumoral volume (Mus musculus [23]) of the same compound?
Its Median tumoral volume is 0.97 cm*3.

What about the Survivors (Mus musculus [24]) of the same compound?
The Survivors was 10.

What about the Median tumoral volume (Mus musculus [25]) of the same compound?
Its Median tumoral volume is 1.38 cm*3.

What about the Median survival day (Mus musculus [26]) of the same compound?
Its Median survival day is 19.

And the Weight change (Mus musculus [27])?
Its Weight change is -1.6 g.

And the Survivors (Mus musculus [28])?
The Survivors was 0.

And the Median survival day (Mus musculus [29])?
The Median survival day was 24.3.

And the Survivors (Mus musculus [30])?
Its Survivors is 0.

What about the Survivors (Mus musculus [31]) of the same compound?
The Survivors was 0.
